For 45 compounds, MIC results are on record in ChEMBL document CHEMBL1142917, “Synthesis and structure-antibacterial activity relationship investigation of isomeric 2,3,5-substituted perhydropyrrolo[3,4-d]isoxazole-4,6-diones” (2007).

≈ marks a conversion by molar mass, not a printed value.

As usually defined, the MIC is the lowest concentration found to suppress growth. The low end stands for inhibition by little substance, the high end for a need for much substance.

The subject of one test is Enterococcus faecalis. Nature of the test: Antibacterial activity against Enterococcus faecalis ATCC 29212 by broth microdilution method. The format is functional. The method in brief: (§1)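 NCCLS broth microdilution in Mueller–Hinton broth, DMSO stocks. Twofold series of 1600 to 0.39 μg/ml, or 1000 to 0.975 μg/ml for some compounds. Inoculum set to 0.5 McFarland (1×10^8 CFU/ml), diluted 1/10, giving 5×10^5 CFU/ml per well. Plates incubated 16-20 h at 35 °C. MIC taken as the lowest concentration preventing visible growth. Ampicillin reference.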

The test system of a further test is Staphylococcus aureus. Nature of the test: Antibacterial activity against Staphylococcus aureus ATCC 25923 by broth microdilution method. The test is classed as functional. The method in brief: as §1
(Broth dilution looks for growth in wells or tubes with falling amounts of substance.)

With `CN1C(=O)[C@H]2[C@@H](c3ccc([N+](=O)[O-])cc3)N(C)O[C@H]2C1=O`, the minimal inhibitory concentration (MIC) stood at 690 µM (≈ 201 µg/mL) against Enterococcus faecalis and 1370 µM (≈ 399 µg/mL) with Staphylococcus aureus.
Consider `CN1O[C@H]2C(=O)N(c3ccccc3)C(=O)[C@H]2[C@@H]1c1ccccc1` (relative stereo), for which the minimal inhibitory concentration (MIC) in the test on Enterococcus faecalis was 1620 µM (≈ 500 µg/mL); with Staphylococcus aureus, 410 µM (≈ 126 µg/mL).
On the same counts, the results for `CN1O[C@H]2C(=O)N(c3ccccc3)C(=O)[C@H]2[C@H]1c1ccc(Br)cc1` (relative stereo) are 520 µM (≈ 201 µg/mL) and 120 µM (≈ 46.5 µg/mL).
On the same counts, the results for `CN1O[C@H]2C(=O)N(c3ccccc3)C(=O)[C@H]2[C@H]1c1ccc(Cl)cc1` are 730 µM (≈ 250 µg/mL) and 360 µM (≈ 123 µg/mL).
On the same counts, the results for `CCN(CC)c1ccc([C@H]2[C@@H]3C(=O)N(c4ccccc4)C(=O)[C@@H]3ON2C)cc1` are 4220 µM (≈ 1600 µg/mL) and 4220 µM (≈ 1600 µg/mL).
As to `CCN(CC)c1ccc([C@H]2[C@@H]3C(=O)N(C)C(=O)[C@@H]3ON2C)cc1` (relative stereo), the minimal inhibitory concentration (MIC) with Enterococcus faecalis and with Staphylococcus aureus was 630 µM (≈ 200 µg/mL) throughout.
`CN1C(=O)[C@H]2[C@@H](c3ccc(N(C)C)cc3)N(c3ccccc3)O[C@H]2C1=O` (relative stereo): the MIC against Enterococcus faecalis and in the test on Staphylococcus aureus was 280 µM (≈ 98.4 µg/mL) each time.
With `CN1C(=O)[C@@H]2[C@@H](ON(C)[C@H]2c2cccc(Br)c2)C1=O` (relative stereo), the results for the MIC against Enterococcus faecalis and against Staphylococcus aureus were 1230 µM (≈ 400 µg/mL) and 620 µM (≈ 202 µg/mL), respectively.
The corresponding values for `CN1C(=O)[C@@H]2[C@@H](ON(C)[C@H]2c2ccccc2)C1=O` (relative stereo) are 1020 µM (≈ 251 µg/mL) and 510 µM (≈ 126 µg/mL).
The corresponding values for `COc1ccc([C@@H]2[C@@H]3C(=O)N(C)C(=O)[C@@H]3ON2C)cc1` (relative stereo) are more than 5790 µM and 5790 µM (≈ 1600 µg/mL).
On the same counts, the results for `COc1ccc([C@H]2[C@@H]3C(=O)N(c4ccccc4)C(=O)[C@@H]3ON2C)cc1` (relative stereo) are 1180 µM (≈ 399 µg/mL) and 1180 µM (≈ 399 µg/mL).
In the case of `CN1C(=O)[C@H]2[C@@H](c3ccccc3)N(C)O[C@H]2C1=O` (relative stereo), the figures for the MIC with Enterococcus faecalis and against Staphylococcus aureus were 1620 µM (≈ 399 µg/mL) and 810 µM (≈ 199 µg/mL), respectively.
For `COc1ccc([C@H]2[C@@H]3C(=O)N(C)C(=O)[C@@H]3ON2C)cc1` (relative stereo), the MIC was more than 5790 µM against Enterococcus faecalis and 1450 µM (≈ 401 µg/mL) with Staphylococcus aureus.
The corresponding values for `COc1cc([C@@H]2[C@@H]3C(=O)N(C)C(=O)[C@@H]3ON2C)ccc1OCc1ccccc1` (relative stereo) are 130 µM (≈ 49.7 µg/mL) and 130 µM (≈ 49.7 µg/mL).
The corresponding values for `COc1cc([C@@H]2[C@@H]3C(=O)N(c4ccccc4)C(=O)[C@@H]3ON2C)ccc1OCc1ccccc1` are more than 3600 µM and 3600 µM (≈ 1600 µg/mL).
With `CN1C(=O)[C@H]2[C@@H](c3cccc(Cl)c3)N(C)O[C@H]2C1=O` (relative stereo), the values for the minimal inhibitory concentration (MIC) against Enterococcus faecalis and against Staphylococcus aureus were 2850 µM (≈ 800 µg/mL) and 1430 µM (≈ 401 µg/mL), respectively.
The corresponding values for `Cc1ccc([C@@H]2[C@@H]3C(=O)N(C)C(=O)[C@@H]3ON2C)cc1` (relative stereo) are more than 6150 µM and 6150 µM (≈ 1600 µg/mL).
The corresponding values for `CN1O[C@H]2C(=O)N(c3ccccc3)C(=O)[C@H]2[C@H]1c1ccc([N+](=O)[O-])cc1` are 710 µM (≈ 251 µg/mL) and 570 µM (≈ 201 µg/mL).
On the same counts, the results for `CN1O[C@H]2C(=O)N(c3ccccc3)C(=O)[C@H]2[C@@H]1c1ccc(Br)cc1` (relative stereo) are 520 µM (≈ 201 µg/mL) and 130 µM (≈ 50.3 µg/mL).
For the compound `CN1O[C@H]2C(=O)N(c3ccccc3)C(=O)[C@H]2[C@@H]1c1cccc(Br)c1` (relative stereo), the MIC against Enterococcus faecalis amounted to 520 µM (≈ 201 µg/mL); in the test on Staphylococcus aureus it was 130 µM (≈ 50.3 µg/mL).
On the same counts, the results for `CN1C(=O)[C@@H]2[C@@H](ON(C)[C@H]2c2ccc(Br)cc2)C1=O` (relative stereo) are 620 µM (≈ 202 µg/mL) and 310 µM (≈ 101 µg/mL).
On the same counts, the results for `CN1C(=O)[C@@H]2[C@@H](ON(C)[C@H]2c2ccc(Cl)cc2)C1=O` are 1430 µM (≈ 401 µg/mL) and 1430 µM (≈ 401 µg/mL).
On the same counts, the results for `CN1O[C@H]2C(=O)N(c3ccccc3)C(=O)[C@H]2[C@@H]1c1ccc(Cl)cc1` are 1170 µM (≈ 401 µg/mL) and 1170 µM (≈ 401 µg/mL).
As to `CN1O[C@H]2C(=O)N(c3ccccc3)C(=O)[C@H]2[C@@H]1c1ccc([N+](=O)[O-])cc1`, the results for the MIC in the test with Enterococcus faecalis and against Staphylococcus aureus were 280 µM (≈ 98.9 µg/mL) and 570 µM (≈ 201 µg/mL), respectively.
On the same counts, the results for `CN1C(=O)[C@@H]2[C@@H](ON(C)[C@H]2c2ccc(N(C)C)cc2)C1=O` (relative stereo) are 5530 µM (≈ 1600 µg/mL) and 1380 µM (≈ 399 µg/mL).
On the same counts, the results for `CCN(CC)c1ccc([C@@H]2[C@@H]3C(=O)N(c4ccccc4)C(=O)[C@@H]3ON2C)cc1` (relative stereo) are 660 µM (≈ 250 µg/mL) and 330 µM (≈ 125 µg/mL).
The corresponding values for `CC1(C)S[C@@H]2[C@H](NC(=O)[C@H](N)c3ccccc3)C(=O)N2[C@H]1C(=O)O` [AMPICILLIN] are 2 µM (≈ 0.699 µg/mL) and 2 µM (≈ 0.699 µg/mL).
`COc1cc([C@H]2[C@@H]3C(=O)N(c4ccccc4)C(=O)[C@@H]3ON2C)ccc1OCc1ccccc1`: the minimum inhibitory concentration (MIC) in the test with Enterococcus faecalis was 1130 µM (≈ 502 µg/mL); against Staphylococcus aureus, 280 µM (≈ 124 µg/mL).
For the compound `Cc1ccc([C@H]2[C@@H]3C(=O)N(c4ccccc4)C(=O)[C@@H]3ON2C)cc1` (relative stereo), the minimal inhibitory concentration (MIC) came out at 1240 µM (≈ 400 µg/mL) in the test on Enterococcus faecalis and 620 µM (≈ 200 µg/mL) against Staphylococcus aureus.
The corresponding values for `CN1C(=O)[C@H]2[C@@H](c3cccc(Br)c3)N(C)O[C@H]2C1=O` (relative stereo) are 620 µM (≈ 202 µg/mL) and 1230 µM (≈ 400 µg/mL).
On the same counts, the results for `CN1C(=O)[C@@H]2[C@@H](ON(C)[C@H]2c2ccc([N+](=O)[O-])cc2)C1=O` are 5490 µM (≈ 1600 µg/mL) and 2750 µM (≈ 801 µg/mL).
For the compound `CN(C)c1ccc([C@H]2[C@@H]3C(=O)N(c4ccccc4)C(=O)[C@@H]3ON2C)cc1`, the MIC with Enterococcus faecalis was found to be 710 µM (≈ 249 µg/mL); against Staphylococcus aureus it was 360 µM (≈ 127 µg/mL).
As for `CN1C(=O)[C@@H]2[C@@H](ON(C)[C@H]2c2cccc(Cl)c2)C1=O` (relative stereo), the results for the minimal inhibitory concentration (MIC) against Enterococcus faecalis and with Staphylococcus aureus were 1430 µM (≈ 401 µg/mL) and 710 µM (≈ 199 µg/mL), respectively.
The corresponding values for `CN1C(=O)[C@H]2[C@@H](c3ccc(N(C)C)cc3)N(C)O[C@H]2C1=O` (relative stereo) are 1380 µM (≈ 399 µg/mL) and 1380 µM (≈ 399 µg/mL).
`COc1ccc([C@@H]2[C@@H]3C(=O)N(c4ccccc4)C(=O)[C@@H]3ON2C)cc1` (relative stereo): the minimal inhibitory concentration (MIC) against Enterococcus faecalis came to 1180 µM (≈ 399 µg/mL); against Staphylococcus aureus, 590 µM (≈ 200 µg/mL).
The corresponding values for `CN1C(=O)[C@H]2[C@@H](c3ccc(Cl)cc3)N(C)O[C@H]2C1=O` are 1430 µM (≈ 401 µg/mL) and 1430 µM (≈ 401 µg/mL).
Regarding `Cc1ccc([C@@H]2[C@@H]3C(=O)N(c4ccccc4)C(=O)[C@@H]3ON2C)cc1` (relative stereo), the minimal inhibitory concentration (MIC) against Enterococcus faecalis and against Staphylococcus aureus was 3100 µM (≈ 999 µg/mL) in each case.
In the case of `CCN(CC)c1ccc([C@@H]2[C@@H]3C(=O)N(C)C(=O)[C@@H]3ON2C)cc1` (relative stereo), the MIC against Enterococcus faecalis and in the test with Staphylococcus aureus was 80 µM (≈ 25.4 µg/mL) each time.
As for `Cc1ccc([C@H]2[C@@H]3C(=O)N(C)C(=O)[C@@H]3ON2C)cc1` (relative stereo), the figures for the minimum inhibitory concentration (MIC) against Enterococcus faecalis and with Staphylococcus aureus were 6150 µM (≈ 1600 µg/mL) and 3070 µM (≈ 799 µg/mL), respectively.
As to `CN1O[C@H]2C(=O)N(c3ccccc3)C(=O)[C@H]2[C@H]1c1ccccc1` (relative stereo), the figures for the MIC against Enterococcus faecalis and against Staphylococcus aureus were 5190 µM (≈ 1600 µg/mL) and more than 5190 µM, respectively.
Consider `CN1C(=O)[C@@H]2[C@@H](ON(c3ccccc3)[C@H]2c2ccc(N(C)C)cc2)C1=O` (relative stereo), for which the MIC against Enterococcus faecalis was determined as 1140 µM (≈ 401 µg/mL); in the test with Staphylococcus aureus, 280 µM (≈ 98.4 µg/mL).
On to `CN(C)c1ccc([C@@H]2[C@@H]3C(=O)N(c4ccccc4)C(=O)[C@@H]3ON2C)cc1`, for which the MIC against Enterococcus faecalis was more than 4550 µM; with Staphylococcus aureus, 4550 µM (≈ 1600 µg/mL).
The corresponding values for `CN1O[C@H]2C(=O)N(c3ccccc3)C(=O)[C@H]2[C@H]1c1cccc(Br)c1` (relative stereo) are 650 µM (≈ 252 µg/mL) and 320 µM (≈ 124 µg/mL).
The corresponding values for `CN1C(=O)[C@H]2[C@@H](c3ccc(Br)cc3)N(C)O[C@H]2C1=O` (relative stereo) are 1230 µM (≈ 400 µg/mL) and 2460 µM (≈ 800 µg/mL).
`COc1cc([C@H]2[C@@H]3C(=O)N(C)C(=O)[C@@H]3ON2C)ccc1OCc1ccccc1` (relative stereo): the results for the MIC with Enterococcus faecalis and against Staphylococcus aureus were 650 µM (≈ 249 µg/mL) and 330 µM (≈ 126 µg/mL), respectively.
